≈ marks a conversion by molar mass, not a printed value. Bounds are passed on as bounds.

In general, IC50 refers to the concentration that inhibits the measured activity by half. One may read the Papp B→A as how fast a substance crosses the layer from the basolateral side. The half-life is the time in which the quantity being followed falls by half. Higher therefore signals slow decline. As a reminder, the Papp A→B is the apparent permeability from the apical to the basolateral side of a cell layer. Usually clearance stands for the rate of elimination divided by the concentration. For orientation: solubility means the dissolved amount per volume that the medium holds. A higher solubility goes with much dissolved substance. A word on the bioavailability: it is the share of a dose that reaches the circulation, judged against a reference dose that is usually intravenous.

One data set addresses T1, B1 bradykinin receptor (Homo sapiens, UniProt P46663).
T1 sequence (P46663 whole entry): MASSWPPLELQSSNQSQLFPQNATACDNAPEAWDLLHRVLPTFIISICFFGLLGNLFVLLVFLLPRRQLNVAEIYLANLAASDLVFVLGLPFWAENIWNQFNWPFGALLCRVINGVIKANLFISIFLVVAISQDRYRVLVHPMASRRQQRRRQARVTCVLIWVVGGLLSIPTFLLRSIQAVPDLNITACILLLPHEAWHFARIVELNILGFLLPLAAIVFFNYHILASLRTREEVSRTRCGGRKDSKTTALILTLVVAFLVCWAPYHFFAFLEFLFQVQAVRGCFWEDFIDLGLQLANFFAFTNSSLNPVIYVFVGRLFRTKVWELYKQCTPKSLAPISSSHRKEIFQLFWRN
Nature of the data set: Antagonist activity at bradykinin B1 receptor in human IMR90 cells assessed as inhibition of des-Arg-bradykinin-mediated calcium mobilization. Format: functional, cell-based, IMR-90. Conditions: in the assay text read “des-Arg-kallidin-mediated” for “des-Arg-bradykinin-mediated”. An outline of the steps:
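Human lung fibroblast IMR-90 cells pretreated with IL-1 beta; B1 receptor functional activity read as inhibition of DAKD-mediated calcium mobilization (CAM assay). Values are the numerical average of at least two experiments.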
On the technique in general: A change in cytosolic calcium serves as a functional read-out for many receptors and channels.

Data set [1] in a line: Metabolic stability in human liver microsomes after 1 hr. Format: ADME, Microsome. Conditions: read-out: Stability. An outline of the steps: (§1)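 Incubation with human or rat liver microsomes for 1 h; percent parent remaining reported.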
In a further data set the test system is Caco-2. Put plainly: Ratio of permeability from basolateral to apical side to apical to basolateral side in human Caco-2 cells. Format: ADME, cell-based. An outline of the steps:
(§2)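 Bidirectional permeability through Caco-2 cell monolayers; Papp measured apical-to-basolateral and basolateral-to-apical, with efflux ratio taken as B–A over A–B.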
On the technique in general: Passage across Caco-2 layers is used to estimate intestinal permeability.

The nature of data set [2]: Apparent permeability from basolateral to apical side of human Caco-2 cell. It is filed as ADME, cell-based. An outline of the steps:
as §2

Data set [3] can be described thus: Half life in Wistar rat at 1 mg/kg, iv […]. It is filed as ADME, organism-based. Conditions: in vivo. The essentials:
(§3)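 Male Wistar rats dosed at 1 mg/kg iv (group 1) and 1 mg/kg po (group 2). Plasma aliquots precipitated with methanol containing a structural analogue as internal standard, then analyzed by HPLC-MS/MS for time/concentration values. PK parameters (terminal t1/2, CL, F) derived from these profiles.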

A further data set concerns Hepatocyte. Put plainly: Cytotoxicity against human hepatocytes. Format: cell-based. The essentials: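 Cell viability in plateable cryopreserved human hepatocytes exposed to a range of concentrations up to 100 µM for 24 h at 37 °C; resazurin substrate, resorufin product detected by fluorimetry.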
Data set [4] can be described thus: Apparent permeability from apical to basolateral side of human Caco-2 cell. Format: ADME, cell-based. An outline of the steps:
as §2

The nature of data set [5]: Clearance in Wistar rat at 1 mg/kg, iv […]. The conditions noted are these: in vivo. Format: ADME, organism-based. An outline of the steps: as §3
Data set [6] is described as follows: Metabolic stability in rat liver microsomes after 1 hr. The conditions noted are these: read-out: Stability. Format: ADME, Microsome. The essentials: as §1
On the technique in general: Liver microsomes are vesicles of endoplasmic reticulum, rich in cytochrome P450 enzymes.

Data set [7] is described as follows: Aqueous Solubility in PBS buffer. It is filed as physicochemical.
For a further data set, the species on record is Homo sapiens. Put plainly: Protein binding in human plasma. The conditions noted are these: read-out: PPB (converted).
Data set [8] in a line: Oral bioavailability in Wistar rat at 1 mg/kg. Format: ADME, organism-based. Conditions: in vivo. An outline of the steps: as §3
A short description of data set [9]: Compound remaining in PBS buffer after 5 days. The conditions noted are these: read-out: Stability. Format: physicochemical. The essentials:
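Chemical stability: compound incubated in PBS buffer at 50 °C for 5 days; percent remaining determined.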

For `Cn1nnc(-c2c(F)cc(Cl)cc2-c2cnc(CNC(=O)N(O)C(C)(C)C)c(F)c2)n1`, the IC50 on B1 bradykinin receptor amounted to 1.4 nM.

As to `CCN(O)C(=O)NCc1ncc(-c2cc(Cl)cc(F)c2-c2nnn(C)n2)cc1F`, on B1 bradykinin receptor, the 50% inhibitory concentration (IC50) came to 4.6 nM.

For the molecule `Cn1nnc(-c2c(F)cc(Cl)cc2-c2cnc(CNC(=O)N(O)C3CCCC3)c(F)c2)n1`, the concentration for half-maximal inhibition (IC50) at B1 bradykinin receptor came to 0.8 nM.

On to `Cc1nc(-c2c(F)cc(Cl)cc2-c2ccc(CNC(=O)N(C)O)c(F)c2)no1`, for which the IC50 on B1 bradykinin receptor was found to be 32 nM.

In the case of `Cn1nnc(-c2c(F)cc(Cl)cc2-c2cnc(CNC(=O)N(O)C3CCC(F)(F)CC3)c(F)c2)n1`, the remaining at 1 h was 61% in data set [1] and 84% in [6]. Besides, in the data set with Caco-2, the Ratio is reported as < 3. For the same molecule, the Papp B→A in data set [2] was 430 nm/s. This molecule also yielded a half-life in data set [3] of 47 min. Also, in the data set with Hepatocyte, the Activity entry is reported as “Non-toxic”. Moreover, the Papp A→B in data set [4] was 240 nm/s. This molecule also registered a clearance in data set [5] of 0.78 L/h/kg. This molecule also yielded a solubility in [7] of 39 µM (≈ 20 µg/mL). Also, at B1 bradykinin receptor, the IC50 worked out at 0.19 nM. Also, in the data set listed under Homo sapiens, the fraction unbound was 0.013. In addition, in data set [8], the bioavailability is 78%. Further, the remaining at 120 h in data set [9] is > 99%.

Regarding `CC(C)N(O)C(=O)NCc1ncc(-c2cc(Cl)cc(F)c2-c2nnn(C)n2)cc1F`, at B1 bradykinin receptor, the IC50 is 1 nM.

For the molecule `Cc1nc(-c2c(F)cc(Cl)cc2-c2cnc(CNC(=O)N(C)O)c(F)c2)no1`, the half-maximal inhibitory concentration (IC50) on B1 bradykinin receptor turned out to be 17 nM.

In turn, `Cc1nc(-c2c(F)cc(Cl)cc2-c2cnc([C@@H](C)NC(=O)N(C)O)c(F)c2)no1` showed a half-life in data set [3] of 12 min. Also, the clearance in [5] is 3.48 L/h/kg. Besides, at B1 bradykinin receptor, the half-inhibitory concentration (IC50) turned out to be 1.2 nM. Besides, the bioavailability in data set [8] was 8%.

With `Cn1nnc(-c2c(F)cc(Cl)cc2-c2cnc(CNC(=O)N(O)C3CCCCC3)c(F)c2)n1`, the IC50 at B1 bradykinin receptor is 3.9 nM.

Turning to `Cn1nnc(-c2c(F)cc(Cl)cc2-c2cnc(CNC(=O)NO)c(F)c2)n1`, the IC50 at B1 bradykinin receptor was found to be 59 nM.

Consider `Cc1nc(-c2c(Cl)cc(Cl)cc2-c2cnc([C@@H](C)NC(=O)N(C)O)c(F)c2)no1`, for which, at B1 bradykinin receptor, the half-maximal inhibitory concentration (IC50) was 2.3 nM.

Take `Cc1nc(-c2c(F)cccc2-c2cnc([C@@H](C)NC(=O)N(C)O)c(F)c2)no1`: the half-inhibitory concentration (IC50) at B1 bradykinin receptor was 31 nM.

As for `Cc1nc(-c2c(F)cc(Cl)cc2-c2cnc([C@@H](C)NC(=O)N(C)O)c(C)c2)no1`, the 50% inhibitory concentration (IC50) on B1 bradykinin receptor stood at 3.6 nM.

For `Cn1nnc(-c2c(F)cc(Cl)cc2-c2cnc(CNC(=O)N(O)C(CF)CF)c(F)c2)n1`, the half-life in data set [3] is 80 min. The same molecule returned a clearance in data set [5] of 0.48 L/h/kg. Further, on B1 bradykinin receptor, the IC50 stood at 0.5 nM. In data set [8], this molecule registered a bioavailability of 86%.

As to `Cc1nc(-c2c(F)cc(Cl)cc2-c2ccc(CNC(=O)N(C)O)cc2)no1`, the IC50 on B1 bradykinin receptor was > 100 nM.

Consider `CN(O)C(=O)NCc1ncc(-c2cc(Cl)cc(F)c2-c2nnn(C)n2)cc1F`, for which the IC50 at B1 bradykinin receptor turned out to be 17 nM.

The record behind these values is ChEMBL document CHEMBL1159049, “Novel small molecule bradykinin B1 receptor antagonists. Part 3: hydroxyurea derivatives” (Bioorg Med Chem Lett, 2010).
